Only some compounds are listed: those with a hit (about 3.5% of all), similar ones and a draw of the others.
RGS4 block: human RGS4 inhibition. P49798. HEK293 M3R/RGS4 inducible, Fluo-4 calcium flux; active compounds read high; triggered by carbachol at its EC20. B-score at 10 µM. 310,000 tested, 0.45% active. AID 463165;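 active means B-score, a plate-corrected calcium signal, over three deviations above library mean, with baseline fluorescence within five deviations of library mean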;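 further: RGS4 expression induced by doxycycline in cells with stable M3 receptor; B-score is computed from the integrated fluorescence ratio over baseline after carbachol; higher B-score means a larger calcium signal and so more RGS4 inhibition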
MrgX1 antagonist: human MrgX1 receptor antagonism, primary screen. Q96LB2. MRGX1-HEK293 calcium flux, Fluo-4, BAM8-22 antagonism; active compounds read low. B-score at 10 µM. 310,000 tested, 1.3% active;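 active means calcium-response B-score plate-corrected more than 3 library SD below zero, starting fluorescence within 5 deviations, no agonist response on first addition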;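 further: peak minus trough fluorescence over baseline after final BAM8-22 challenge near maximal dose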
Target sequence (Q96LB2 whole entry, looked up): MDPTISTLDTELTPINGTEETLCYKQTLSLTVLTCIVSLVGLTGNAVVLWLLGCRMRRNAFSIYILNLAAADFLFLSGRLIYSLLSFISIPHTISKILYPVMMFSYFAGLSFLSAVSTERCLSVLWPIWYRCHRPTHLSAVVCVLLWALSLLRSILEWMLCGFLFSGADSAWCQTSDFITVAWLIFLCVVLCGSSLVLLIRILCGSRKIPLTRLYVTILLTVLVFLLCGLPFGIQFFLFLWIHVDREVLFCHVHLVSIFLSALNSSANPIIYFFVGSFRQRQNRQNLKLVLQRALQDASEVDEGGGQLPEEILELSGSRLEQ
MrgX1 ag: activates human MrgX1 receptor signaling | 310,000 tested, 0.44% active | B-score at 10 µM | Q96LB2 | MrgX1-HEK293 cells, Fluo-4 calcium fluorescence, agonist mode; active compounds read high;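 active means calcium response B-score plate-corrected fluorescence ratio at least 3 library SD, with starting fluorescence B-score inside 5 SD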
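Material – MrgX1-expressing HEK293 cells · Input – 15,000 cells seeded per well · Dosing – compound as first of three additions · Times – overnight seeding, then 1 h dark dye loading · Measured by – kinetic Fluo-4 NW fluorescence of intracellular calcium · Read-out – B-scored fluorescence response ratio · Benchmarks – positive and negative control wells on each plate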
MrgX1 allo act: allosterically activates human MrgX1 receptor signaling. MrgX1-HEK293, Fluo-4 calcium flux, FDSS; active compounds read high. B-score at 10 µM. 310,000 tested, 0.63% active. AID 588675;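 active means plate-corrected calcium response at least 3 library SD above typical, normal starting fluorescence, not activating the receptor alone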;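 further: compound read alongside a low EC10 to EC30 dose of BAM8-22 agonist; peak minus trough fluorescence over baseline measured at the second addition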
RGS4 pot: RGS4 potentiation or activation. 310,000 tested, 0.92% active. HEK293 M3R/inducible RGS4, carbachol calcium flux Fluo4; active compounds read low. AID 463111. B-score at 10 µM;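 active means B-score of the integrated calcium signal more than 4 SD below the library mean, with starting fluorescence not abnormally high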;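 further: negative B-score means reduced calcium response which marks RGS4 activation or potentiation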
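Material: M3R-expressing HEK293 line, RGS4 induced by doxycycline | Schedule: Overnight RGS4 induction, 30 min dye load 37 °C, 20 min compound RT | Measured by: Fluo4 fluorescence kinetic imaging of calcium | Read-out: Integrated calcium ratio converted to B score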
MrgX1 PAM conf: human MrgX1 positive allosteric modulation, re-confirmation. shares compounds with MrgX1 allo act. activation (ratio percentage), % at 10 µM. MrgX1-HEK293, Fluo-4 calcium fluorescence, FDSS. 1,200 tested, 13% active. AID 602413;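 active means ratio at least 3 SD above the weak peptide control, stable starting fluorescence, no direct agonism earlier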;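 further: compound followed by low BAM8-22 agonist challenge near EC20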
HEK293 Ca flux: activity in parental HEK293 cells lacking MrgX1. shares compounds with MrgX1 antagonist. Fluo-4 calcium fluorescence, FDSS. fluorescence ratio F(max-min)/F0 at 10 µM. 4,000 tested, 2% active;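 active means duplicate-averaged calcium fluorescence ratio at least three times the standard deviation of buffer wells, a nonspecific response in parental cells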
HEK293 Ca counter: activity in parental HEK293 cells without MrgX1 | shares compounds with MrgX1 antagonist | parental HEK293 calcium flux, Fluo-4 fluorescence ratio; active compounds read high | fluorescence ratio F(max-min)/F0 at 10 µM | 4,000 tested, 0.4% active;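 active means calcium fluorescence ratio, averaged over duplicates, at least 3 SD of the buffer-well ratio, meaning a nonspecific response in receptor-free cells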;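 further: untransfected parental HEK293 lacking MrgX1 used as counterscreen for MrgX1 allosteric activators; fluorescence change taken during the second addition on a kinetic imager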
HEK293 Ca cntr2: counter-screen for MrgX1 activators: effect in parental HEK293 cells | Fluo-4 calcium fluorescence (FDSS); active compounds read high | 4,000 tested, 8.7% active | shares compounds with MrgX1 antagonist | fluorescence ratio F(max-min)/F0 at 10 µM;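 active means calcium fluorescence ratio at least three times the spread of buffer wells, meaning a non-specific response in parental cells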
Numbers without * were called inactive; i = inactive; . = no result shown.

SMILES | RGS4 block | MrgX1 antagonist | MrgX1 ag | MrgX1 allo act | RGS4 pot | MrgX1 PAM conf | HEK293 Ca flux | HEK293 Ca counter | HEK293 Ca cntr2
Cc1ccc(S(=O)(=O)ON2C(=O)c3ccccc3C2=O)c(C)c1 | . | i | i | 36* | . | i | i | i | i
Cc1ccc(S(=O)(=O)NC(C)(C)CN2CCc3ccccc3C2)cc1 | i | i | i | i | i | . | . | . | .
COc1ccc(Cl)cc1N(CC(=O)Nc1cccc(SC)c1)S(C)(=O)=O | i | i | i | 8.3* | i | i | i | i | i
CCN(C(=O)c1c(N)cnn1C)c1ccccc1 | i | i | i | 10* | i | i | i | i | i
COc1cccc(NC(=O)N2CCCC2C(=O)NC23CC4CC(CC(C4)C2)C3)c1 (stereo not drawn) | i | i | i | i | i | . | . | . | .
COc1cc(SSc2cc(OC)cc([N+](=O)[O-])c2N)c(N)c([N+](=O)[O-])c1 | i | i | i | i | i | . | . | . | .
Cc1cc(/C=C2/SC(=S)N(c3cccc(Cl)c3)C2=O)c(C)n1-c1cccnc1 | i | i | i | 19* | i | i | i | i | i
S=C1NC2(CCCCC2)Nc2ccccc21 | i | i | i | i | i | . | . | . | .
COc1ccc(NC(=S)N(CCN2CCCCC2)Cc2ccco2)cc1 | i | i | i | 10* | i | i | i | i | i
CN(C)CCN(C(=O)c1ccc(C(=O)c2ccccc2)cc1)c1nc2cc3c(cc2s1)OCO3 | i | i | i | i | i | . | . | . | .
O=C(c1ccc(Br)cc1)N1CCN(Cc2ccccc2)CC1 | i | i | i | 6.5* | i | i | i | i | i
CC1CCCC(C)N1C(=O)CSc1nnc(NC(=O)c2cccs2)s1 (stereo not drawn) | i | i | i | 14* | i | i | i | i | i
CC1CCCC(NC(=O)CN2C(=O)c3cccnc3Oc3ccc(Cl)cc32)C1C (stereo not drawn) | i | i | i | 11* | i | i | i | i | 78*
Clc1cccc2c1Sc1ccccc1CC2N1CCNCC1 (stereo not drawn) | i | i | i | 14* | i | i | i | i | i
NC(=O)CSc1nc(C23CC4CC(CC(C4)C2)C3)nc2ccccc12 | i | i | i | 17* | i | 14%* | i | i | i
Cn1ncc(Br)c1C(=O)NC12CC3CC(CC(C3)C1)C2 | i | i | i | 8.6* | i | i | i | i | i
Cc1cc(C)c(S(=O)(=O)ON2C(=O)c3ccccc3C2=O)cc1C | i | i | i | i | i | . | . | . | .
Cn1c(SCC(=O)c2c(N)n(C)c(=O)n(C)c2=O)nnc1-c1ccccc1 | i | i | i | i | i | . | . | . | .
CCOC(=O)Cc1csc(NC(=S)NC(=O)c2ccc(Cl)cc2)n1 | i | i | i | 7* | i | i | i | i | i
OCCOCCn1c(C(CO)Nc2nc(-c3ccc(F)cc3)cs2)nc2ccccc21 (stereo not drawn) | i | i | i | i | i | . | . | . | .
Cc1ccc(Sc2ccc(C(=O)N3CCOCC3)cc2[N+](=O)[O-])cc1 | i | i | i | i | i | . | . | . | .
Cc1cc(C)c(C(=O)N2CCC(N3CCC(C(=O)NC(C)C)CC3)CC2)o1 | i | i | i | i | i | . | . | . | .
Cc1cccc(C)c1NC1=NC(=S)N(c2ccc(C(=O)O)cc2)C12CCCCC2 | i | i | i | 7.2* | i | i | i | i | i

Screening results as filed in PubChem BioAssay.
